Test results from ChEMBL document CHEMBL1132342, “Novel hypotensive agents from Verbesina caracasana. 6. Synthesis and pharmacology of caracasandiamide” (1999).

Tests used:
Rattus norvegicus [1] = experiment: Maximum rate of rise of the left ventricular isovolumetric pressure was measured after iv administration of 4.12 uM/Kg in anesthetized rats; format: functional, Heart left ventricle
Rattus norvegicus [2] = experiment: Change in stroke volume after iv administration of 800 ug/Kg in anesthetized rats; format: functional
Method in brief: (§1)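 Male Wistar rats (299 ± 3 g) were anesthetized with ethylurethane ip, tracheally cannulated and breathing spontaneously, at 37 °C, and stabilized for 60 min. Doses of 50-3200 µg/kg (ratio 2.0) in saline were injected by femoral vein, 50 µL each. Recordings: femoral arterial BP, electromagnetic abdominal-aortic flow, SV from integrated pulsatile flow, polygraphic RF. Peak changes, mean ± SE, n = 12 (n = 7 at 3200).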

Rattus norvegicus [3] = experiment: Change in heart rate after iv administration of 400 ug/Kg in the presence of adrenaline (agonist) in anesthetized rats; format: functional
Method in brief: (§2)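 Urethane-anesthetized male Wistar rats (16 rats, two equal groups) received 400 or 1600 µg/kg compound iv. Cardiovascular responses to iv agonist boluses (noradrenaline 1 µg/kg, acetylcholine 2.50 µg/kg, adrenaline, isoprenaline) were measured before and after compound dosing. Peak responses are given as mean ± SE; p < 0.05 versus control mean.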

Rattus norvegicus [4] = experiment: Change in systolic blood pressure after iv administration of 800 ug/Kg compound (treatment with hexamethonium (5 mg/Kg, iv)in anesthetized rats; format: functional, Artery
Method in brief: (§3)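 Anesthetized rats, n = 6 per group, received iv doses of 200–1600 µg/kg (ratio 2.0) either alone (control) or under pretreatment: continuous iv papaverine infusion 1 mg/kg/min, reserpine 5 mg/kg/day ip for 2 days, or hexamethonium 5 mg/kg iv. Peak changes in BP, heart rate and dP/dt recorded; means ± SE, p < 0.05 versus control.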

Rattus norvegicus [5] = experiment: Change in stroke volume after iv administration of 50 ug/Kg in anesthetized rats; format: functional; method in brief: as §1
Rattus norvegicus [6] = experiment: Change in systolic blood pressure after iv administration of 800 ug/Kg compound (treatment with reserpine(5 mg/kg/day for 2 days, ip)in anesthetized rats; format: functional, Artery; method in brief: as §3
Rattus norvegicus [7] = experiment: Change in diastolic blood pressure after iv administration of 1600 ug/Kg in the presence of acetylcholine (agonist) in anesthetized rats; format: functional, Artery; method in brief: as §2
Rattus norvegicus [8] = experiment: Change in systolic blood pressure after iv administration of 1600 ug/Kg in the presence of adrenaline (agonist) in anesthetized rats; format: functional, Artery
Rattus norvegicus [9] = experiment: Maximum rate of rise of the left ventricular isovolumetric pressure was measured after iv administration of 400 ug/Kg in the presence of noradrenaline (agonist) in anesthetized rats; format: functional, Heart left ventricle
Method in brief: (§4)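 Anesthetized male Wistar rats, two groups of 8, received 400 or 1600 µg/kg iv. Before and after this dose, iv agonist challenges were given: noradrenaline 1 µg/kg, adrenaline, acetylcholine 2.50 µg/kg, or isoprenaline. Systolic/diastolic BP, heart rate and dP/dt responses were recorded before (control) and after dosing; significance was set at p < 0.05 versus control.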

Rattus norvegicus [10] = experiment: Change in heart rate after iv administration of 800 ug/Kg compound (treatment with hexamethonium (5 mg/Kg, iv)in anesthetized rats; format: functional
Method in brief: (§5)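 Urethane-anesthetized male Wistar rats, 6 per group, received iv doses of 200-1600 µg/kg (ratio 2.0) given alone or under a pretreatment. Pretreatments were continuous iv papaverine infusion (1 mg/kg/min), reserpine 5 mg/kg/day ip for 2 days, or hexamethonium 5 mg/kg iv. Peak changes in femoral arterial BP and HR were recorded; values are mean ± SE.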

Rattus norvegicus [11] = experiment: Change in diastolic blood pressure after iv administration of 800 ug/Kg compound (treatment with hexamethonium (5 mg/Kg, iv)in anesthetized rats; format: functional, Artery
Method in brief: (§6)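 In anesthetized male Wistar rats, responses to iv compound (200–1600 µg/kg, ratio 2.0) were measured alone and under three pretreatments: continuous iv papaverine infusion (1 mg/kg/min), ip reserpine (5 mg/kg/day for 2 days), or iv hexamethonium (5 mg/kg). Peak changes are given as mean ± SE, n = 6 per group; p < 0.05 versus control.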

Rattus norvegicus [12] = experiment: Maximum rate of rise of the left ventricular isovolumetric pressure was measured after iv administration of 400 ug/Kg in anesthetized rats; format: functional, Heart left ventricle
Method in brief: (§7)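 Urethane-anesthetized (10% w/v, […] ip in saline) adult male Wistar rats, trachea cannulated, breathing spontaneously, 37 °C. Femoral artery catheter for blood pressure, femoral vein for dosing. Sequential iv doses 50–3200 µg/kg (ratio 2.0) in saline, each given after parameters returned to baseline. Peak changes recorded; means ± SE, n = 12 (n = 7 at 3200 µg/kg).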

Rattus norvegicus [13] = experiment: Maximum rate of rise of the left ventricular isovolumetric pressure was measured after iv administration of 1600 ug/Kg in the presence of isoprenaline (agonist) in anesthetized rats; format: functional, Heart left ventricle; method in brief: as §4
Rattus norvegicus [14] = experiment: Maximum rate of rise of the left ventricular isovolumetric pressure was measured after iv administration of 100 ug/Kg in anesthetized rats; format: functional, Heart left ventricle; method in brief: as §7
Rattus norvegicus [15] = experiment: Change in systolic blood pressure after iv administration of 1600 ug/Kg in the presence of noradrenaline (agonist) in anesthetized rats; format: functional, Artery
Rattus norvegicus [16] = experiment: Change in heart rate after iv administration of 1600 ug/kg compound (treatment with reserpine(5 mg/kg/day for 2 days, ip))in anesthetized rats; format: functional; method in brief: as §6
Rattus norvegicus [17] = experiment: Change in systolic blood pressure after iv administration of 1600 ug/Kg compound (treatment with reserpine(5 mg/kg/day for 2 days, ip)in anesthetized rats; format: functional, Artery; method in brief: as §5
Rattus norvegicus [18] = experiment: Change in heart rate after iv administration of 400 ug/Kg in the presence of isoprenaline (agonist) in anesthetized rats; format: functional; method in brief: as §2
Rattus norvegicus [19] = experiment: Maximum rate of rise of the left ventricular isovolumetric pressure was measured after iv administration of 400 ug/Kg in the presence of adrenaline (agonist) in anesthetized rats; format: functional, Heart left ventricle; method in brief: as §4
Rattus norvegicus [20] = experiment: Change in mean aortic flow after iv administration of 800 ug/Kg in anesthetized rats; format: functional; method in brief: as §1
Rattus norvegicus [21] = experiment: Maximum rate of rise of the left ventricular isovolumetric pressure was measured after iv administration of 1600 ug/Kg in anesthetized rats; format: functional, Heart left ventricle; method in brief: as §7
Rattus norvegicus [22] = experiment: Change in mean aortic flow after iv administration of 3200 ug/Kg in anesthetized rats; format: functional; method in brief: as §1
Rattus norvegicus [23] = experiment: Maximum rate of rise of the left ventricular isovolumetric pressure was measured after iv administration of 1600 ug/Kg compound (treatment with papaverine(1 mg/Kg/min, iv)in anesthetized rats; format: functional, Heart left ventricle; method in brief: as §3
Rattus norvegicus [24] = experiment: Change in diastolic blood pressure after iv administration of 200 ug/Kg in anesthetized rats; format: functional, Artery
Method in brief: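 Adult male Wistar rats under ip ethylurethane (10% w/v in saline, 1 mL/kg) with tracheal cannula and spontaneous breathing, kept at 37 °C. Arterial BP was recorded by femoral artery catheter; compound in saline (50 µL) was given via femoral vein at 50–3200 µg/kg, ratio 2.0. Peak change is given as mean ± SE, n = 12 (n = 7 at 3200 µg/kg).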

Rattus norvegicus [25] = experiment: Change in stroke volume after iv administration of 400 ug/Kg in anesthetized rats; format: functional; method in brief: as §1

SMILES: COc1ccc(C2C(c3ccc(OC)c(OC)c3)[C@H](C(=O)NCCCC/N=C(\N)NCC=C(C)C)[C@@H]2C(=O)NCCCC/N=C(\N)NCC=C(C)C)cc1OC (stereo partly drawn) [CARACASANDIAMIDE]
- dP/dt (Rattus norvegicus [1]): 3991 mmHg s-1
- Change in stroke volume (Rattus norvegicus [2]): -43%
- Stroke volume (Rattus norvegicus [2]): -86 µL
- Heart rate (Rattus norvegicus [3]): 24 beats min-1
- BP (Rattus norvegicus [4]): -50 mmHg
- Change in stroke volume (Rattus norvegicus [5]): 36%
- BP (Rattus norvegicus [6]): -11 mmHg
- BP (Rattus norvegicus [7]): -54 mmHg
- BP (Rattus norvegicus [8]): 14 mmHg
- dP/dt (Rattus norvegicus [9]): 5136 mmHg s-1
- Heart rate (Rattus norvegicus [10]): -57 beats min-1
- BP (Rattus norvegicus [11]): -53 mmHg
- Change in dP/dt (Rattus norvegicus [12]): 43%
- dP/dt (Rattus norvegicus [12]): 2615 mmHg s-1
- dP/dt (Rattus norvegicus [13]): 14552 mmHg s-1
- Change in dP/dt (Rattus norvegicus [14]): 18%
- dP/dt (Rattus norvegicus [14]): 1129 mmHg s-1
- BP (Rattus norvegicus [15]): 24 mmHg
- Heart rate (Rattus norvegicus [16]): -14 beats min-1
- BP (Rattus norvegicus [17]): -16 mmHg
- Heart rate (Rattus norvegicus [18]): 69 beats min-1
- dP/dt (Rattus norvegicus [19]): 6848 mmHg s-1
- Change in mean aortic flow (Rattus norvegicus [20]): -34%
- Mean aortic flow (Rattus norvegicus [20]): -25 mL/min
- Change in dP/dt (Rattus norvegicus [21]): 60%
- dP/dt (Rattus norvegicus [21]): 3676 mmHg s-1
- Change in mean aortic flow (Rattus norvegicus [22]): -56%
- Mean aortic flow (Rattus norvegicus [22]): -41 mL/min
- dP/dt (Rattus norvegicus [23]): 3321 mmHg s-1
- BP (Rattus norvegicus [24]): -13 mmHg
- Change in BP (Rattus norvegicus [24]): -17%
- Change in stroke volume (Rattus norvegicus [25]): -23%
- Stroke volume (Rattus norvegicus [25]): -46 µL
